Experimental data as given in PMC8201661 (Cell chemical biology, 2020).

How the values were obtained:
[1] = tested on: RPMI 8226 cells; assay: Cell toxicity, WST-1 assay, RPMI 8226; assay type: cell-based; conditions: Homo sapiens, RPMI-8226, 48 h, read-out: EC50 cytotoxicity, RPMI 8226
[2] = tested on: MM1.R cells; assay: Cell toxicity, WST-1 assay, MM1.R; assay type: cell-based; conditions: Homo sapiens, MM.1R, 48 h, read-out: EC50 cytotoxicity, MM1.R
In short: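 MM1.R cells grown in RPMI-1640 with 10% FBS, non-essential amino acids and penicillin/streptomycin at 37 °C, 5% CO2. Cells exposed to a range of test-compound concentrations for 24 h or 48 h. Viability read by WST-1 per manufacturer's protocol as values relative to control, n = 3. EC50 fitted from concentration–response.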

[3] = tested on: 20S proteasome subunits PSMB5, PSMB10, PSMA5, PSMB1, and PSMB2; assay: In situ competitive LC-MS/MS pull-down with probe 20; assay type: cell-based, human; conditions: RPMI 8226 cells, 100 nM 1 for 6 hours, then 10 μM 20; LFQ, n = 6
In short: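 RPMI 8226 cells grown to confluence, then given fresh medium with 100 nM test compound (1000x DMSO stock) or DMSO for 6 h. Washed cells were sonicated in PBS. Lysate (2.32 mg/mL) got 10 μM alkyne probe, 1 h r.t. CuAAC used 30 μM biotin azide, 1 mM TCEP, 100 μM TBTA and 1 mM CuSO4 (1 h), then streptavidin enrichment and on-bead TCEP/iodoacetamide treatment. Trypsin digest, LC-MS/MS, LFQ ratios; n = 6 (3 biological × 2 technical).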

[4] = tested on: RPMI 8226 cells; assay: Western blot for mono-/poly-Ub and PARP-1; assay type: cell-based, human; conditions: RPMI 8226 cells treated with various concentrations for 6 h
In short: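 RPMI 8226 cells (1,000,000/well) given a range of test-compound concentrations (1000x DMSO stock) or DMSO for 6 h. Lysis in RIPA with protease inhibitors (5 min, ice), then sonication and clearing at 17000 x g. Protein by BCA. After SDS-PAGE and PVDF wet transfer, membranes blocked in 5% milk/TBST and probed for PARP-1 (1:1,000 in 5% BSA/TBST), mono/poly-ubiquitin and α-tubulin as loading control.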

[5] = tested on: MM1.R; conditions: read-out: Previously reported cytotoxicity, MM1.R; ref Hideshima et al., 2001; cited from earlier work
[6] = tested on: RPMI 8226; conditions: cited from earlier work

In the case of CC(C)CCCCC/C=C/C=C/C(=O)N[C@H](C(=O)N[C@H]1C[C@@H](O)CCNC(=O)/C=C/[C@H](C)NC1=O)[C@@H](C)O [Compound 1, (2E,4E)-N-((2S,3R)-3-hydroxy-1-(((5S,8S,10S,E)-10-hydroxy-5-methyl-2,7-dioxo-1,6-diazacyclododec-3-en-8-yl)amino)-1-oxobutan-2-yl)-11-methyldodeca-2,4-dienamide], the EC50 [1] is reported as 31 nM, the EC50 [2] is reported as 23 nM and the “Competition of 20-enriched PSMB5, PSMB10, PSMA5, PSMB1 and PSMB2” value [3] is reported as > 50%. The “PARP-1 Western blot (apoptosis marker)” value [4] was “PARP-1 cleavage” and the “Ubiquitinated proteins (mono-/poly-ubiquitin Western blot)” value [4] was “concentration-dependent increase in ubiquitinated proteins”.
For CC(C)C[C@H](NC(=O)[C@H](Cc1ccccc1)NC(=O)c1cnccn1)B(O)O [bortezomib], the EC50 [5] is given as 3 nM.
In the case of CC(C)C[C@H](NC(=O)[C@H](CCc1ccccc1)NC(=O)CN1CCOCC1)C(=O)N[C@@H](Cc1ccccc1)C(=O)N[C@@H](CC(C)C)C(=O)[C@@]1(C)CO1 [carfilzomib], the EC50 [6] is listed as 5 nM.
